# Measurements gathered from unrelated publications.
# Lines come from different studies, so protocols differ.
# MAPK14: Mitogen-activated protein kinase 14 (MAPK14, Homo sapiens, UniProt Q16539)
# MAPK14 T106M: Mitogen-activated protein kinase 14 (MAPK14, Homo sapiens, UniProt Q16539, T106M)
SMILES,target,read-out,mode,technique,concentration,measurement,result
CSc1nc(-c2ccnc(N[C@@H](C)c3ccccc3)c2)c(-c2ccc(F)cc2)[nH]1 (racemic),MAPK14,cell-free assay,,,0.5 µM,remaining signal,7.64%
Cc1ccc(C(=O)Nc2ccc(CN3CCN(C)CC3)c(C(F)(F)F)c2)cc1C#Cc1cnc2cccnn12,MAPK14,enzyme activity,inhibitor,,23.5 nM,remaining activity,29%
COc1cc(Nc2cnc(C#N)c(O[C@H](C)CN(C)C)n2)ncc1-c1cnn(C)c1,MAPK14,enzyme activity,inhibitor,radiometric,10 µM,remaining activity,85%
Cc1cc(NC(=O)c2cccc3cc(-c4cccc5[nH]nc(N)c45)ccc23)ccc1F,MAPK14 T106M,enzyme activity,inhibitor,,0.1 µM,activity vs control,96%
CCN(CC)CCNC(=O)c1c(C)[nH]c(/C=C2\C(=O)Nc3ccc(F)cc32)c1C,MAPK14,enzyme activity,inhibitor,,0.3 µM,inhibition,-11%
CC1=C(C#N)[C@@H](c2ccc3[nH]nc(C)c3c2)C(C#N)=C(c2ccc(Cl)cc2)N1,MAPK14,cell-free assay,,competition with immobilised ligand,1 µM,remaining binding,100%
CNC(=O)c1cc(Oc2ccc(NC(=O)Nc3ccc(Cl)c(C(F)(F)F)c3)cc2)ccn1,MAPK14 T106M,enzyme activity,inhibitor,,0.3 µM,inhibition,59%
c1ccc(CNc2nc(N3CCOc4ccccc43)nc3c2CCCC3)cc1,MAPK14,target engagement in cells,inhibitor,chemoproteomics,20 mM,inhibition,6.3%
Cc1cnc(NC2CCOCC2)nc1-n1cnc(C(=O)NC(CN)c2cc(F)cc(Cl)c2)c1 (centres unmarked),MAPK14,enzyme activity,inhibitor,radiometric,1 µM,remaining activity,77%
FC(F)c1nc2ccccc2n1-c1nc(N2CCOCC2)nc(N2CCOCC2)n1,MAPK14,enzyme activity,inhibitor,,10 µM,remaining activity,89%
O=C(NS(=O)(=O)c1ccc(NCC2CCOCC2)c([N+](=O)[O-])c1)c1ccc(N2CCN(Cc3ccc(C(F)(F)F)cc3-c3ccc(Cl)cc3)CC2)cc1Oc1cnc2[nH]ccc2c1,MAPK14,cell-free assay,,competition with immobilised ligand,1 µM,remaining binding,97%
O=C(Nc1cnn(-c2csc(C(=O)NC3COC3)c2)c1)Nc1ccccc1Cl,MAPK14,enzyme activity,inhibitor,,5 µM,remaining activity,142%
O=C(N[C@H]1CCCCC/C=C\C2C[C@@]2(C(=O)O)NC(=O)[C@@H]2C[C@@H](Oc3ccncc3)CN2C1=O)OC1CCCC1 (some centres unmarked),MAPK14,binding,,competition with immobilised ligand,1 µM,remaining binding,94%
N#Cc1c(NC(=O)c2cccc3ccccc23)sc2c1CCCC2,MAPK14,cell-free assay,,,0.5 µM,remaining signal,98.1%
COc1ccc2c(c1)O[C@@H](c1ccc(OC)c(OC)c1)C[C@H]2NC(=O)C1(c2ccc3c(c2)OC(F)(F)O3)CC1,MAPK14,cell-free assay,,competition with immobilised ligand,1 µM,remaining binding,99%
C#Cc1cccc(Nc2ncnc3cc(OCCOC)c(OCCOC)cc23)c1,MAPK14,cell-free assay,,,0.5 µM,remaining signal,95.3%
O=C(NC[C@@H]1[C@H]2CN(C(=O)OCc3cc(C(F)(F)F)cc(C(F)(F)F)c3)C[C@@H]12)c1ccc2[nH]nnc2c1,MAPK14,cell-free assay,,competition with immobilised ligand,1 µM,remaining binding,100%
Nc1nc(Nc2ccccc2)sc1C(=O)c1c(F)cccc1F,MAPK14,enzyme activity,inhibitor,,10 µM,remaining activity,8%
Cc1nc(Cc2cccc(C(F)(F)F)c2)sc1-c1ccc(C(N)=O)nc1,MAPK14,cell-free assay,,competition with immobilised ligand,1 µM,remaining binding,100%
Cc1ccc(Nc2nccc(N(C)c3ccc4c(C)n(C)nc4c3)n2)cc1S(N)(=O)=O,MAPK14,enzyme activity,inhibitor,,10 µM,inhibition,62%
